Experimental data taken from ChEMBL document CHEMBL4028916, “A Dipolar Cycloaddition Reaction To Access 6-Methyl-4,5,6,7-tetrahydro-1H-[1,2,3]triazolo[4,5-c]pyridines Enables the Discovery Synthesis and Preclinical Profiling of a P2X7 Antagonist Clinical Candidate” (J Med Chem, 2018).

How the values were obtained:
[1] = Apparent permeability across basolateral to apical side in human Caco2 cells; type: ADME, cell-based; conditions: Caco-2
Summary of the method: (§1)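 Caco-2 bidirectional permeability, reported as Papp B-A/A-B (×10⁻⁶ cm/s).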

[2] = Drug uptake in Sprague-Dawley rat plasma administered at 10 mg/kg, po measured after 0.5 hrs; type: ADME, organism-based
Summary of the method: (§2)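 Male Sprague Dawley rats (300–400 g) given 10 mg/kg p.o. One compound was dosed as a 0.5% HPMC suspension and the other as a 20% HP-β-cyclodextrin solution. Two animals per time point were killed with CO2 at 0.5, 2 and 6 h, and plasma and brain drug levels were taken. Data are mean ± SEM (n=2).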

[3] = Volume of distribution at steady state in Sprague-Dawley rat at 0.5 mg/kg, iv or […], po by LC-MS/MS method; type: ADME, organism-based; conditions: in vivo, read-out: Vdss
[4] = Half life in Sprague-Dawley rat at 0.5 mg/kg, iv by LC-MS/MS method; type: ADME, organism-based; conditions: in vivo
Summary of the method: (§3)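 Single-dose PK in male Sprague-Dawley rats, beagle dogs or cynomolgus monkeys, given i.v. and p.o. as a solution in 50% PEG400/50% water or 20% HP-β-CD. Plasma measured by LC–MS/MS; parameters from noncompartmental analysis.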

[5] = AUC (24 hrs) in Sprague-Dawley rat at 0.5 mg/kg, iv or […], po by LC-MS/MS method; type: ADME, organism-based; conditions: in vivo
[6] = Cmax in Beagle dog at 0.125 mg/kg, iv or 0.625 mg/kg, po by LC-MS/MS method; type: ADME, organism-based, Canis lupus familiaris; conditions: in vivo
[7] = AUC in dog at 300 mg/kg, po for 5 days; type: ADME, organism-based, Canis lupus familiaris; conditions: in vivo
[8] = Oral bioavailability in Beagle dog at 0.625 mg/kg by LC-MS/MS method; type: ADME, organism-based, Canis lupus familiaris; conditions: in vivo; summary of the method: as §3
[9] = Drug uptake in Sprague-Dawley rat brain administered at 10 mg/kg, po measured after 2.0 hrs; type: ADME, organism-based; summary of the method: as §2
[10] = Clearance in cynomolgus monkey at 0.125 mg/kg, iv or 0.625 mg/kg, po by LC-MS/MS method; type: ADME, organism-based, Macaca fascicularis; conditions: in vivo
[11] = Volume of distribution at steady state in Beagle dog at 0.125 mg/kg, iv or 0.625 mg/kg, po by LC-MS/MS method; type: ADME, organism-based, Canis lupus familiaris; conditions: in vivo, read-out: Vdss
[12] = Clearance in Sprague-Dawley rat at 0.5 mg/kg, iv or […], po by LC-MS/MS method; type: ADME, organism-based; conditions: in vivo
[13] = Cmax in Sprague-Dawley rat at 0.5 mg/kg, iv or […], po by LC-MS/MS method; type: ADME, organism-based; conditions: in vivo
[14] = Oral bioavailability in cynomolgus monkey at 0.625 mg/kg by LC-MS/MS method; type: ADME, organism-based, Macaca fascicularis; conditions: in vivo; summary of the method: as §3
[15] = Half life in cynomolgus monkey at 0.125 mg/kg, iv by LC-MS/MS method; type: ADME, organism-based, Macaca fascicularis; conditions: in vivo; summary of the method: as §3
[16] = AUC in rat dosed at 250 mg/kg, po for 4 days; type: ADME, organism-based; conditions: in vivo
[17] = Volume of distribution at steady state in cynomolgus monkey at 0.125 mg/kg, iv or 0.625 mg/kg, po by LC-MS/MS method; type: ADME, organism-based, Macaca fascicularis; conditions: in vivo, read-out: Vdss
[18] = AUC (24 hrs) in cynomolgus monkey at 0.125 mg/kg, iv or 0.625 mg/kg, po by LC-MS/MS method; type: ADME, organism-based, Macaca fascicularis; conditions: in vivo
[19] = Oral bioavailability in Sprague-Dawley rat at […] by LC-MS/MS method; type: ADME, organism-based; conditions: in vivo
[20] = Drug uptake in Sprague-Dawley rat plasma administered at 10 mg/kg, po measured after 6.0 hrs; type: ADME, organism-based; summary of the method: as §2
[21] = Cmax in dog at 300 mg/kg, po for 5 days; type: ADME, organism-based, Canis lupus familiaris; design: dose 300 mg/kg, route oral; conditions: in vivo
[22] = Cmax in cynomolgus monkey at 0.125 mg/kg, iv or 0.625 mg/kg, po by LC-MS/MS method; type: ADME, organism-based, Macaca fascicularis; conditions: in vivo
[23] = Cmax in rat at 250 mg/kg, po for 4 days; type: ADME, organism-based; design: dose 250 mg/kg, route oral; conditions: in vivo
[24] = Half life in Beagle dog at 0.125 mg/kg, iv by LC-MS/MS method; type: ADME, organism-based, Canis lupus familiaris; conditions: in vivo
[25] = Partition coefficient, log D of the compound at pH 7.4; type: physicochemical; conditions: octanol/water
[26] = Drug uptake in Sprague-Dawley rat plasma administered at 10 mg/kg, po measured after 2.0 hrs; type: ADME, organism-based; summary of the method: as §2
[27] = Apparent permeability across apical to basolateral side in human Caco2 cells; type: ADME, cell-based; conditions: Caco-2; summary of the method: as §1
[28] = Clearance in Beagle dog at 0.125 mg/kg, iv or 0.625 mg/kg, po by LC-MS/MS method; type: ADME, organism-based, Canis lupus familiaris; conditions: in vivo
[29] = AUC (24 hrs) in Beagle dog at 0.125 mg/kg, iv or 0.625 mg/kg, po by LC-MS/MS method; type: ADME, organism-based, Canis lupus familiaris; conditions: in vivo
[30] = Drug uptake in Sprague-Dawley rat brain administered at 10 mg/kg, po measured after 0.5 hrs; type: ADME, organism-based; summary of the method: as §2
[31] = Drug uptake in Sprague-Dawley rat brain administered at 10 mg/kg, po measured after 6.0 hrs; type: ADME, organism-based; summary of the method: as §2
[32] = AUC in rat at 125 mg/kg, po for 5 days; type: ADME, organism-based; conditions: in vivo
[33] = Plasma concentration in guinea pig; type: ADME, Cavia porcellus
[34] = Oral bioavailability in Sprague-Dawley rat at 5 mg/kg by LC-MS/MS method; type: ADME, organism-based; conditions: in vivo; summary of the method: as §3
[35] = Volume of distribution at steady state in Sprague-Dawley rat at 1 mg/kg, iv or 5 mg/kg, po by LC-MS/MS method; type: ADME, organism-based; conditions: in vivo, read-out: Vdss
[36] = AUC (24 hrs) in Sprague-Dawley rat at 1 mg/kg, iv or 5 mg/kg, po by LC-MS/MS method; type: ADME, organism-based; conditions: in vivo
[37] = Half life in Beagle dog at […], iv by LC-MS/MS method; type: ADME, organism-based, Canis lupus familiaris; conditions: in vivo
[38] = Half life in cynomolgus monkey at 0.5 mg/kg, iv by LC-MS/MS method; type: ADME, organism-based, Macaca fascicularis; conditions: in vivo; summary of the method: as §3
[39] = AUC (24 hrs) in cynomolgus monkey at 0.5 mg/kg, iv or […], po by LC-MS/MS method; type: ADME, organism-based, Macaca fascicularis; conditions: in vivo
[40] = Oral bioavailability in Beagle dog at 1.25 mg/kg by LC-MS/MS method; type: ADME, organism-based, Canis lupus familiaris; conditions: in vivo; summary of the method: as §3
[41] = Cmax in cynomolgus monkey at 0.5 mg/kg, iv or […], po by LC-MS/MS method; type: ADME, organism-based, Macaca fascicularis; conditions: in vivo
[42] = Cmax in Sprague-Dawley rat at 1 mg/kg, iv or 5 mg/kg, po by LC-MS/MS method; type: ADME, organism-based; conditions: in vivo
[43] = AUC (24 hrs) in Beagle dog at […], iv or 1.25 mg/kg, po by LC-MS/MS method; type: ADME, organism-based, Canis lupus familiaris; conditions: in vivo
Cavia porcellus = organism: Cavia porcellus; assay: Toxicity in guinea pig; conditions: in vivo
[44] = Half life in Sprague-Dawley rat at 1 mg/kg, iv by LC-MS/MS method; type: ADME, organism-based; conditions: in vivo; summary of the method: as §3
[45] = AUC in dog at 10 mg/kg, po for 5 days; type: ADME, organism-based, Canis lupus familiaris; conditions: in vivo
[46] = Clearance in Sprague-Dawley rat at 1 mg/kg, iv or 5 mg/kg, po by LC-MS/MS method; type: ADME, organism-based; conditions: in vivo
[47] = Cmax in dog at 10 mg/kg, po for 5 days; type: ADME, organism-based, Canis lupus familiaris; design: dose 10 mg/kg, route oral; conditions: in vivo
[48] = Clearance in Beagle dog at […], iv or 1.25 mg/kg, po by LC-MS/MS method; type: ADME, organism-based, Canis lupus familiaris; conditions: in vivo
[49] = Clearance in cynomolgus monkey at 0.5 mg/kg, iv or […], po by LC-MS/MS method; type: ADME, organism-based, Macaca fascicularis; conditions: in vivo
[50] = Oral bioavailability in cynomolgus monkey at […] by LC-MS/MS method; type: ADME, organism-based, Macaca fascicularis; conditions: in vivo
Plasma = assay: Plasma concentration in dog; type: ADME, Canis lupus familiaris
[51] = Cmax in Beagle dog at […], iv or 1.25 mg/kg, po by LC-MS/MS method; type: ADME, organism-based, Canis lupus familiaris; conditions: in vivo
[52] = Volume of distribution at steady state in cynomolgus monkey at 0.5 mg/kg, iv or […], po by LC-MS/MS method; type: ADME, organism-based, Macaca fascicularis; conditions: in vivo, read-out: Vdss
[53] = Cmax in rat at 125 mg/kg, po for 5 days; type: ADME, organism-based; design: dose 125 mg/kg, route oral; conditions: in vivo
Canis familiaris = organism: Canis familiaris; assay: Toxicity in dog; design: species or system Canis lupus familiaris; conditions: in vivo
[54] = Volume of distribution at steady state in Beagle dog at […], iv or 1.25 mg/kg, po by LC-MS/MS method; type: ADME, organism-based, Canis lupus familiaris; conditions: in vivo, read-out: Vdss

C[C@H]1Cc2c(nnn2-c2ncc(F)cn2)CN1C(=O)c1cccc(C(F)(F)F)c1F
Papp B→A [1]: 73 ×10⁻⁶ cm/s | concentration at 0.5 h [2]: 855 ng/mL | Vd [3]: 2.5 L/kg | half-life [4]: 2.5 h | AUC at 24 h [5]: 3190 ng·h/mL | Cmax [6]: 305 ng/mL | AUC at 120 h [7]: 78400 ng·h/mL | bioavailability [8]: 123% | concentration at 2 h [9]: 2390 ng/mL | clearance [10]: 26 mL/min/kg | Vd [11]: 2.6 L/kg | clearance [12]: 12 mL/min/kg | Cmax [13]: 541 ng/mL | bioavailability [14]: 30% | half-life [15]: 0.9 h | AUC at 96 h [16]: 108000 ng·h/mL | Vd [17]: 1.7 L/kg | AUC at 24 h [18]: 122 ng·h/mL | bioavailability [19]: 90% | concentration at 6 h [20]: 1050 ng/mL | Cmax [21]: 5330 ng/mL | Cmax [22]: 36 ng/mL | Cmax [23]: 9260 ng/mL | half-life [24]: 8.8 h | logD [25]: 2.23 | concentration at 2 h [26]: 1880 ng/mL | Papp A→B [27]: 49 ×10⁻⁶ cm/s | clearance [28]: 3.8 mL/min/kg | AUC at 24 h [29]: 3040 ng·h/mL | concentration at 0.5 h [30]: 1060 ng/mL | concentration at 6 h [31]: 1620 ng/mL

C[C@H]1Cc2c(nnn2-c2ncc(F)cn2)CN1C(=O)c1ccnc(C(F)(F)F)c1F [ZANVIPIXANT]
Papp B→A [1]: 45 ×10⁻⁶ cm/s | concentration at 0.5 h [2]: 3190 ng/mL | AUC at 120 h [32]: 291000 ng·h/mL | Cp [33]: 4095 ng/mL | bioavailability [34]: 81% | Vd [35]: 1.7 L/kg | AUC at 24 h [36]: 17500 ng·h/mL | concentration at 2 h [9]: 2910 ng/mL | half-life [37]: 21.2 h | half-life [38]: 6 h | AUC at 24 h [39]: 16300 ng·h/mL | bioavailability [40]: 98% | Cmax [41]: 1860 ng/mL | Cmax [42]: 1750 ng/mL | AUC at 24 h [43]: 23300 ng·h/mL | concentration at 6 h [20]: 2440 ng/mL | NOAEL (Cavia porcellus): 1850 ng/mL | half-life [44]: 5.6 h | AUC at 120 h [45]: 167000 ng·h/mL | clearance [46]: 3.7 mL/min/kg | logD [25]: 1.65 | Cmax [47]: 10700 ng/mL | concentration at 2 h [26]: 3430 ng/mL | Papp A→B [27]: 35 ×10⁻⁶ cm/s | clearance [48]: 0.8 mL/min/kg | clearance [49]: 2.6 mL/min/kg | bioavailability [50]: 97% | Cp (Plasma): 2820 ng/mL | Cmax [51]: 1120 ng/mL | Vd [52]: 1.3 L/kg | Cmax [53]: 26000 ng/mL | NOAEL (Canis familiaris): 1280 ng/mL | Vd [54]: 1.4 L/kg | concentration at 0.5 h [30]: 3040 ng/mL | concentration at 6 h [31]: 1990 ng/mL
